Test results from ChEMBL document CHEMBL1146160, “Synthesis and evaluation of some lipidic aminoalcohols and diamines as immunomodulators” (Bioorg Med Chem Lett, 2006).
Activity calls are given as the source filed them. The rule behind the calls is not given here.

What was measured:
[1] = Inhibition of concanavalin A-stimulated lymphoproliferation in BALB/c mouse splenocytes at 10 ug/ml by MTT assay; type: functional; conditions: Splenocyte
[2] = Inhibition of concanavalin A-stimulated lymphoproliferation in BALB/c mouse splenocytes at 1 ug/ml by MTT assay; type: functional; conditions: Splenocyte
[3] = Cytotoxicity against BALB/c mouse splenocytes at 10 ug/ml by MTT assay; type: cell-based; conditions: splenocyte
Method in brief: (§1)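 Run in parallel with the proliferation assay on splenocyte cultures without Con-A, with MTT colourimetric read-out. Cytotoxicity % = [1 − OD(cells+compd)/OD(cells)] × 100.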

[4] = Cytotoxicity against BALB/c mouse splenocytes at 1 ug/ml by MTT assay; type: cell-based; conditions: splenocyte; method in brief: as §1
Macrophage [5] = assay: Increase in nitric oxide production in normal rat alveolar macrophages; type: functional, cell-based
Macrophage [6] = assay: Increase in nitric oxide production in LPS-pre-stimulated rat alveolar macrophages; type: functional, cell-based
Macrophage [7] = assay: Increase in nitric oxide production in LPS-pre-stimulated rat alveolar macrophages at 100 ug/ml; type: functional
Macrophage [8] = assay: Increase in nitric oxide production in LPS-pre-stimulated rat alveolar macrophages at 10 ug/ml; type: functional
Lymphocyte = assay: Reduction of rat lymphocyte stimulation by Graft-vs-Host assay relative to cyclophosphamide; type: functional; parameters: scale not given: the % may be the effect or the level left
Method in brief: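 In a Graft-vs-Host assay measuring immunosuppressant ability, cyclophosphamide at 100 mg/kg/day served as the reference drug.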

Compound `CCCCCCCCCCCCCCC(CO)NCC` (stereo not given) has an inhibition at 10 µg/mL [1] of 72.9%, an inhibition at 1 µg/mL [2] of 68.4% and an Activity [3] of 17.1%. The Activity [4] was 10.5%.

`CCCCCCCCCCCCCCC(CO)N(CCCC)CCCC` (stereo not given) gave an inhibition at 10 µg/mL [1] of 50.3% and an Activity [3] of 11.7%.

`CCCCCCCCCCCCCCC(COCc1ccccc1)NC(=O)CCCC(=O)O` (stereo not given) gave an inhibition at 10 µg/mL [1] of 65.4%, an inhibition at 1 µg/mL [2] of 27.8% and an Activity [3] of 6.4%. For the same compound, the Activity [4] was 0%, the Activity (Macrophage [5]) was “inactive” and the Activity (Macrophage [6]) was “inactive”.

Compound `CCCCCCCCCCCCCCC(N)CN(CC)CC` (stereo not given) has an inhibition at 10 µg/mL [1] of 84.5%, an inhibition at 1 µg/mL [2] of 74.2% and an Activity [3] of 24.2%. For the same compound, the Activity [4] was 1.7%, the Activity (Macrophage [5]) was “inactive” and the Activity (Macrophage [6]) was “inactive”.

Compound `CCCCCCCCCCCCCCC(N)CN` (stereo not given) has an inhibition at 10 µg/mL [1] of 50.1% and an Activity [3] of 2.5%.

`CCCCCCCCCCCCCCC(CO)N(CC)CC` (stereo not given) showed an inhibition at 10 µg/mL [1] of 79.5%, an inhibition at 1 µg/mL [2] of 74.8% and an Activity [3] of 12.8%. It also gave an Activity [4] of 7.5%.

With `CCCCCCCCCCCCCCC(CO)NC(=O)CCCC(=O)O` (stereo not given) the inhibition at 10 µg/mL [1] was 49.1% and the Activity [3] was 14.5%.

`CCCCCCCCCCCCCCC(CO)NC(=O)CCCC(=O)OC` (stereo not given) gave an inhibition at 10 µg/mL [1] of 50.2% and an Activity [3] of 18.9%.

`CCCCCCCCCCCCCCC(C(=O)O)N(CC)CC` (stereo not given) gave an inhibition at 10 µg/mL [1] of 43.1% and an Activity [3] of 12.1%.

In the case of `CCCCCCCCCCCCCCC(NC(=O)OC(C)(C)C)C(=O)O` (stereo not given), the inhibition at 10 µg/mL [1] is reported as 32.9% and the Activity [3] is reported as 5.1%.

In the case of `CCCCCCCCCCCCCCC(N)CNC(=O)CCCC(=O)O` (stereo not given), the inhibition at 10 µg/mL [1] is reported as 51%, the Activity [3] is reported as 12.8% and the Activity (Macrophage [5]) is reported as “inactive”. The Activity (Macrophage [6]) was “inactive”.

Work on `CCCCCCCCCCCCCCC(NCCCC)C(=O)O` (stereo not given) yielded an inhibition at 10 µg/mL [1] of 32.9% and an Activity [3] of 5.1%.

`CCCCCCCCCCCCCCC(COCc1ccccc1)NCC` (stereo not given) showed an inhibition at 10 µg/mL [1] of 49.8% and an Activity [3] of 11.9%.

In the case of `CCCCCCCCCCCCCCC(CN)NC(=O)OC(C)(C)C` (stereo not given), the inhibition at 10 µg/mL [1] is reported as 81.2%, the inhibition at 1 µg/mL [2] is reported as 73.4% and the Activity [3] is reported as 4.3%. For the same compound, the Activity [4] was 4.2%, the Activity (Macrophage [5]) was “inactive” and the Activity (Macrophage [7]) was 29%. The Activity (Macrophage [8]) was 20% and the Activity (Lymphocyte) was 32%.

`CCCCCCCCCCCCCCC(CO)NCCCC` (stereo not given) gave an inhibition at 10 µg/mL [1] of 49.1% and an Activity [3] of 16.4%.

For `CCCCCCCCCCCCCCC(COCc1ccccc1)NC(=O)CCCC(=O)OC` (stereo not given), the inhibition at 10 µg/mL [1] was 3.4%, the Activity [3] was 2.5% and the Activity (Macrophage [5]) was “inactive”. The Activity (Macrophage [6]) was “inactive”.

`CCCCCCCCCCCCCCC(CO)NCCCCCCCCCC` (stereo not given) showed an inhibition at 10 µg/mL [1] of 59.8%, an inhibition at 1 µg/mL [2] of 12% and an Activity [3] of 12.6%. The Activity [4] was 6.6%.

Compound `CCCCCCCCCCCCCCC(CO)NCCCCCC` (stereo not given) has an inhibition at 10 µg/mL [1] of 78.4%, an inhibition at 1 µg/mL [2] of 74.1% and an Activity [3] of 14.6%. For the same compound, the Activity [4] was 5%, the Activity (Macrophage [5]) was “inactive” and the Activity (Macrophage [7]) was 25%. For the same compound, the Activity (Lymphocyte) was 63%.

Work on `CCCCCCCCCCCCCCC(C(=O)O)N(CCCC)CCCC` (stereo not given) yielded an inhibition at 10 µg/mL [1] of 47.8% and an Activity [3] of 12.5%.

`CCCCCCCCCCCCCCC(COCc1ccccc1)N(CC)CC` (stereo not given) gave an inhibition at 10 µg/mL [1] of 72.6%, an inhibition at 1 µg/mL [2] of 71.6% and an Activity [3] of 15.6%. The Activity [4] was 14.1%.

For `CCCCCCCCCCCCCCC(N)CO` (stereo not given), the inhibition at 10 µg/mL [1] was 72.4%, the inhibition at 1 µg/mL [2] was 68.7% and the Activity [3] was 20.2%. The Activity [4] was 15.1%.

`CCCCCCCCCCCCCCC(CNC(=O)CCCC(=O)O)NC(=O)OC(C)(C)C` (stereo not given) showed an inhibition at 10 µg/mL [1] of 80.8%, an inhibition at 1 µg/mL [2] of 19.3% and an Activity [3] of 1.2%. The Activity [4] was 0% and the Activity (Macrophage [6]) was “inactive”.

For `CCCCCCCCCCCCCCC(N)COCc1ccccc1` (stereo not given), the inhibition at 10 µg/mL [1] was 79.1%, the inhibition at 1 µg/mL [2] was 0% and the Activity [3] was 12.2%. The Activity [4] was 0%, the Activity (Macrophage [5]) was “inactive” and the Activity (Macrophage [6]) was “inactive”.

With `CCCCCCCCCCCCCCC(CN(CC)CC)NC(=O)OC(C)(C)C` (stereo not given) the inhibition at 10 µg/mL [1] was 89.5%, the inhibition at 1 µg/mL [2] was 65.2% and the Activity [3] was 7.8%. For the same compound, the Activity [4] was 6.5%.
